The EternaBench riboswitch data

Test system: MS2 coat protein
Assay: apparent Kd, MS2 coat protein; higher = weaker binding; RNA-MaP array; FMN 200 µM where present
Outline: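 In 100 mM Tris-HCl pH 7.5, 80 mM KCl, 4 mM MgCl2, BSA, DTT, yeast tRNA and Tween-20, SNAP-549-labelled MS2 coat protein was titrated from 0.7 or 1.5 nM, doubling to 3 µM, over designs transcribed by stalled E. coli RNA polymerase on Illumina sequencing-chip clusters. This was done first without ligand, then with ligand held constant. After green signal was normalised to red-channel RNA signal and control-cluster median Fmax, the apparent Kd was taken as the median of filtered per-cluster binding-curve fits.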

[1] = designed as: ON switch for flavin mononucleotide, no ligand
[2] = ligand present: flavin mononucleotide, designed as: ON switch for flavin mononucleotide
[3] = designed as: OFF switch for flavin mononucleotide, no ligand
[4] = ligand present: flavin mononucleotide, designed as: OFF switch for flavin mononucleotide

AACAAUCUAUCUGAGGAUAUCAUGUCAAAGACAUGAGGAUCACCCAUGUACCAGGAAACUGGAUAUGAGAAGGCAGAUAGAUUGA
apparent Kd [1]: 199 nM
apparent Kd [2]: 22.8 nM

CCUCAGUAAGGAUAUCAGCUUAUAGAGUUGGUAAUGAGAGCUGAGAAGGUACAUGAGGAUCACCCAUGUUAGUU
apparent Kd [3]: 21.8 nM
apparent Kd [4]: 57.3 nM

AGAGAAUAGGUAGGAUAUCUUAAUAGAAAGAAUAGAGAAGGACCACAUGAGGAUCACCCAUGUGAAGUCUUGAGACUACAUGGU
apparent Kd [3]: 18.1 nM
apparent Kd [4]: 22.9 nM

AGUCGGCGAGGAUAUACAUGAGGAUCACCCAUGUGAUAUAGUGCACGCGUACGUGUACGUAGAAGGCGCUGACA
apparent Kd [3]: 13.3 nM
apparent Kd [4]: 40.1 nM

CGCAUGCGUAGUAUUAGUUGUUGACAGGAUAUGACAUGAGGAUCACCCAUGUGUAUUAAGAAGUGUCAGAAGGGUCUCGUUGCG
apparent Kd [3]: 6.53 nM
apparent Kd [4]: 9.73 nM

CGACAUACGAUGGACGGAAACGUACAUGAGGAUCACCCAUGUAGAAGGCGAUCCGCAACGCGGAUUGAGGAUAUAUACCACACA
apparent Kd [3]: 19.2 nM
apparent Kd [4]: 17.8 nM

CCUCCCAAGUAAGGAUAUCGGCCAUAGUUAACUCGAGAAGGUACAUGAGGAUCACCCAUGUCGUCCCUACAGACUCCUCCCUCC
apparent Kd [3]: 9.19 nM
apparent Kd [4]: 9.15 nM

CGCCUGCGUAGAAUUAGCAGCUGACAGGAUAUGACAUGAGGAUCACCCAUGUGAAUUAAGAAGAGUCAGAAGGGUCACGACGCG
apparent Kd [3]: 9.4 nM
apparent Kd [4]: 10.8 nM

GAAACCUCAGGUUAAGGUUGACGACAUGAGGAUCACCCAUGUAGAAGGACCAAGGCGACCGUACGGUAGGAUAUACACGGGAGG
apparent Kd [3]: 10.8 nM
apparent Kd [4]: 24.9 nM

CACUGCAAUGUAGGAUAUCGACUGGAAUACAGUCGAGAAGGACAUGAGGAUCACCCAUGUAAUCCUAAUAAUAAAUAAGCAGUG
apparent Kd [3]: 12.4 nM
apparent Kd [4]: 18.4 nM

UCUAGGGACGCAGGAUAUGGAGUGAGUGUCUAUCACAUGAGGAUCACCCAUGUUUGGGUCUCACGCUAGAAGGGCGAAUGUGGG
apparent Kd [1]: 357 nM
apparent Kd [2]: 63.5 nM

GUAGAGUAAGGAUAUCGAGAAUAGGAUAGAAUGGAUAGAAUCGAGAAGGUACAUGAGGAUCACCCAUGUAAUGU
apparent Kd [3]: 20.3 nM
apparent Kd [4]: 18.6 nM

GUGGUGCAUAUACGUGGAUGUACAUGAGGAUCACCCAUGUAAGAGGAUAUGCGGAUACUAGCUCAGCAGAAGGCUUACAAAUGC
apparent Kd [3]: 9.75 nM
apparent Kd [4]: 27.5 nM

GGUCGUCCCAUUAACAUGAGGAUCACCCAUGUCAAAAGACAUGAGGAUAUGGUACCUAAUUGGUACCAGAAGGCAUGGACGACC
apparent Kd [1]: 1210 nM
apparent Kd [2]: 115 nM

UUUUUGAAGCUUCGUCAAUACAGUUAGGAUAUGAGAGACAUGAGGAUCACCCAUGUGCAUGUUGAUUAGAAGGAACAACUAUCU
apparent Kd [3]: 14.2 nM
apparent Kd [4]: 12.7 nM

AUUUAAAUGUCAGGAUAUGUUAGUUUAUACUUAGUAGAAGGGAUAAUUAUACUCAAGUACAUGAGGAUCACCCAUGUUAAAUCA
apparent Kd [1]: 21 nM
apparent Kd [2]: 18.5 nM

GUACUGUAGUGAGGAUAUACGAGUACGAUAGUACGGCGAUCCAUUUAUACAUGAGGAUCACCCAUGUAGAAGGCACUUCAGUAC
apparent Kd [3]: 6.09 nM
apparent Kd [4]: 61.6 nM

GGAGCACGCACAGGAUAUCCGGCGGCGCUCGUCGGAGAAGGGUGACAUGAGGAUCACCCAUGUACGUGCAACUUAGUUUAAGAG
apparent Kd [1]: 37.1 nM
apparent Kd [2]: 29.6 nM

CCUUGUAUUGAGGAUAUGCGCCGGCUCGCUGGCGCAGAAGGCGGCACAUGAGGAUCACCCAUGUCAGUUCGCGA
apparent Kd [3]: 9.34 nM
apparent Kd [4]: 12 nM

GGAGACCUCAUAGGAUAUGCUGGACUUUGUCCAGCAGAAGGGUGAAAACAUGAGGAUCACCCAUGUAUGGUCUCCAAAUUUAAU
apparent Kd [1]: 992 nM
apparent Kd [2]: 327 nM

UGUAAUUAGUAAGGAUAUACUAGUGAUUAGCUUGUAGAAGGUACAGUCUUAUGUAUAACAAAUUAACAUGAGGAUCACCCAUGU
apparent Kd [1]: 10.2 nM
apparent Kd [2]: 8.74 nM

CCAUCAGCGGGCGUAUCGGUUGGACAUGAGGAUCACCCAUGUAGAAGGACAGGAGUAUUUCGGCUGUAGGAUAUACAUUUGGUG
apparent Kd [3]: 22.5 nM
apparent Kd [4]: 52.7 nM

AUAUCUUACCAAGGAUAUUUAAGAUUUGUGUAGACAUGAGGAUCACCCAUGUGGCCUUAGUCACGGGAGAAGGUGGUUUGAUAU
apparent Kd [1]: 878 nM
apparent Kd [2]: 493 nM

AAGAUGCGGAUAGGAUAUGGAAAGAAGGAAAGACCAGAAGGAUUGGUCAUAUAACAUGAGGAUCACCCAUGUAUAUGUUGUGAA
apparent Kd [3]: 17.8 nM
apparent Kd [4]: 17.7 nM

ACAUGAGGAUCACCCAUGUGAUGAUCUUCCAUGUCAUAUUUCAGAAGGCUCGCAUGUUUGAUGAGAGAGGAUAUGGAAUAUGCG
apparent Kd [3]: 790 nM
apparent Kd [4]: 368 nM

UACGUACAGAAGAACUCCGGGUCCAGAAGGGACAUGAGGAUCACCCAUGUACCGUUGAUUGCUUGUCAGGAUAUGGACCCGGCC
apparent Kd [3]: 6.67 nM
apparent Kd [4]: 28 nM

GCUGUCGCAUGAGGAUAUGGUCAGCUUUGCUGACCAGAAGGCAUGUCAAUAGACAUGAGGAUCACCCAUGUAGUAAAGGCGGCU
apparent Kd [1]: 380 nM
apparent Kd [2]: 37.8 nM

AUCCUACAUGAGGAUCACCCAUGUCAGGAUAUCCAAGAAAUGUGGCCGUAUCGGCCACGGAGAAGGGACGGGUG
apparent Kd [3]: 40 nM
apparent Kd [4]: 60.8 nM

CAGUACUGAGGAUAUACAUGAGGAUCACCCAUGUAUUCCAGCUAGGAAACUAGCACAUGUAGAAGGCAGUACUG
apparent Kd [3]: 14.2 nM
apparent Kd [4]: 31.1 nM

CUUUUGUGAGGAUAUUAUUAGUAAAUAAAUAAAAUUACUACUGAGAAGGCACAUGAGGAUCACCCAUGUUCCUC
apparent Kd [3]: 24.3 nM
apparent Kd [4]: 108 nM

UUUUUAUUUGCAGGAUAUUGUAUUUUAUUACAUCAAGAAGGGCAUUACAUGAGGAUCACCCAUGUCUUCCUAUGGUUAACUAGU
apparent Kd [3]: 12.3 nM
apparent Kd [4]: 10.2 nM

UUGCCUCAGAACAUGAGGAUCACCCAUGUGCUGCGGGCAUCGUAGGAUAUGAUGGUAUGAUACCAUCAGAAGGAUGAUGGUACC
apparent Kd [1]: 6.18 nM
apparent Kd [2]: 5.77 nM

UAAGGACAUGAGGAUCACCCAUGUGAGGAUAUGCUCUACGAACGUUUAUUUAUGAGAAGCAGAAGGCACAUUUU
apparent Kd [3]: 99.8 nM
apparent Kd [4]: 156 nM

GUGCGGUCAGGAUAUGCAUGGCGGGACUUGCGUCGUGGCGUGGAGAAGGGACAUGAGGAUCACCCAUGUGGAGU
apparent Kd [3]: 76.6 nM
apparent Kd [4]: 45.3 nM

UUUUUGUGAGGAUAUCAGUAGUAAAAAAAUAAAAUUACUACUGAGAAGGCACAUGAGGAUCACCCAUGUUCUUU
apparent Kd [3]: 18.7 nM
apparent Kd [4]: 58.5 nM

CGCUCUAUAUAUUUGGCAAGAAUCAGAAGGCGUUACAUGAGGAUCACCCAUGUUUUGAAUAGUAACGAGGAUAUGAUAUGAGCG
apparent Kd [3]: 21.6 nM
apparent Kd [4]: 25 nM

AAAGACUAAGGAUAUACAUGAGGAUCACCCAUGUCUACCCACAUGCUGGUAUCAACCUGUAGAAGGUAGUUCAA
apparent Kd [3]: 27.8 nM
apparent Kd [4]: 85.9 nM

GACUCUAAGUUUGUCAGUUAGAGAGAGGAUAUGGAAAACUUGACAUGAGGAUCACCCAUGUAUAAUCAGAAGGCUCGAGUACGA
apparent Kd [1]: 12.9 nM
apparent Kd [2]: 8.91 nM

AGGAAGUCAGGAUAUGCUGCUCGUCACUUGCGUGAUGAGUAGCAGAAGGGACAUGAGGAUCACCCAUGUAAAGA
apparent Kd [3]: 51.1 nM
apparent Kd [4]: 65.1 nM

AACGUCUUAGGAUAUACACUGGGACUUGCCAUGUGGGCCCUACAUGAGGAUCACCCAUGUAGAAGGAAGACAUG
apparent Kd [3]: 19.6 nM
apparent Kd [4]: 14 nM

UAAAAUAGUGUGAGGAUAUGCUGGUCCUUGGAUCAGCAGAAGGCACAUGAGGAUCACCCAUGUAGUUAAUUUUA
apparent Kd [3]: 40.5 nM
apparent Kd [4]: 218 nM

GUAGCAACAUGAGGAUCACCCAUGUAGGAUAUCGCUAUUGUAAUCAUGAAACAUGAUUACAAUAGCGAGAAGGACAUAAGCUAC
apparent Kd [3]: 6.67 nM
apparent Kd [4]: 8.84 nM

ACAUACAUUCGAGGAUAUCGGUGAGAAAUCUUACGAGAAGGCGAUUCAUGAUUUAUUAUCCUGGACAUGAGGAUCACCCAUGUA
apparent Kd [1]: 97.5 nM
apparent Kd [2]: 61.1 nM

GCCCGAUCCACGUUGGGCCCAGACAGAAGGGCACACGGUCUAAGUCACAUGAGGAUCACCCAUGUGCAGGAUAUGUCUCGACUC
apparent Kd [3]: 7.63 nM
apparent Kd [4]: 25.9 nM

UAUGGUAAAGUCAGGAUAUACGUGCAGUUUUCUGGGUAGAAGGGACAUGAGGAUCACCCAUGUAUGGUAGUGUU
apparent Kd [3]: 118 nM
apparent Kd [4]: 142 nM

CUAUUACGAGGAUAUGAUUUAAAUAACAUGAGGAUCACCCAUGUUUUUACGUUAUUUUGUUUAGAAGGCGUAUUGU
apparent Kd [3]: 52.9 nM
apparent Kd [4]: 35.7 nM

AUGAGGGAAGUAGGAUAUGAUCAAGACAUGAGGAUCACCCAUGUAAUGAGGGUGUGUGUCUUUGUUCAGAAGGACUUGUAUCAA
apparent Kd [3]: 60.4 nM
apparent Kd [4]: 60.4 nM

AAAAAACAUGAGGAUCACCCAUGUCUUUUGACAUGAGGAUAUGUACAGACUUCGGUCUGUACAGAAGGCAUGUCUU
apparent Kd [1]: 41.4 nM
apparent Kd [2]: 17.1 nM

AUUAACUACAUAGGAUAUUGAUACAUGAGGAUCACCCAUGUCACGUAUUUAUAUUAAACAUUUGACAAGAAGGAUGUGGUUACA
apparent Kd [1]: 17.2 nM
apparent Kd [2]: 7.01 nM

CGUAGGAUCCAGAAGGCAUGAACAUGAGGAUCACCCAUGUGAAAACACAUGAGGAUAUGGAUCCUACGAAAAGUGCGAAAGCAC
apparent Kd [1]: 5.4 nM
apparent Kd [2]: 4.66 nM

ACCGAACAUGAGGAUCACCCAUGUGAGGAUAUAGACGUGAAUUAAACACGUAACAAAACUAGAAGGCACUGGGC
apparent Kd [3]: 30.8 nM
apparent Kd [4]: 14.9 nM

UGGUACUAGGGAGGAUAUGGGAAGAUACAUGAGGAUCACCCAUGUUUAAGAAUGCCGAGAGGCAAGUAGAAGGCCCUAGUACCU
apparent Kd [1]: 781 nM
apparent Kd [2]: 97.5 nM

UCGUAUAAGGGCAUUACACAUGAGGAUCACCCAUGUACGUUAGAGGAUAUGCAUUCCAGUCGAACGUAGAAGGUUAGAGAAGGG
apparent Kd [3]: 307 nM
apparent Kd [4]: 268 nM

UUGUUAUAUGUAGGAUAUGCAUAUUGUUAUUAUGCAGAAGGACAUGAGGAUCACCCAUGUAUAUUAUUAUUAUAUAUUAUAUAU
apparent Kd [3]: 32 nM
apparent Kd [4]: 64.7 nM

GUCCUACAUGAGGAUCACCCAUGUGAGGAUAUGUGGUUAGCUGCUAGGUAGUUAGUAUGCAGAAGGUACGUGAU
apparent Kd [3]: 40.4 nM
apparent Kd [4]: 41.9 nM
